Consider four compounds from publication PMC4112157 (Bioorganic & medicinal chemistry, 2014).

In assay [1] the target is T1, h12-LOX (Homo sapiens, UniProt P18054).
T1 sequence (P18054 1-663): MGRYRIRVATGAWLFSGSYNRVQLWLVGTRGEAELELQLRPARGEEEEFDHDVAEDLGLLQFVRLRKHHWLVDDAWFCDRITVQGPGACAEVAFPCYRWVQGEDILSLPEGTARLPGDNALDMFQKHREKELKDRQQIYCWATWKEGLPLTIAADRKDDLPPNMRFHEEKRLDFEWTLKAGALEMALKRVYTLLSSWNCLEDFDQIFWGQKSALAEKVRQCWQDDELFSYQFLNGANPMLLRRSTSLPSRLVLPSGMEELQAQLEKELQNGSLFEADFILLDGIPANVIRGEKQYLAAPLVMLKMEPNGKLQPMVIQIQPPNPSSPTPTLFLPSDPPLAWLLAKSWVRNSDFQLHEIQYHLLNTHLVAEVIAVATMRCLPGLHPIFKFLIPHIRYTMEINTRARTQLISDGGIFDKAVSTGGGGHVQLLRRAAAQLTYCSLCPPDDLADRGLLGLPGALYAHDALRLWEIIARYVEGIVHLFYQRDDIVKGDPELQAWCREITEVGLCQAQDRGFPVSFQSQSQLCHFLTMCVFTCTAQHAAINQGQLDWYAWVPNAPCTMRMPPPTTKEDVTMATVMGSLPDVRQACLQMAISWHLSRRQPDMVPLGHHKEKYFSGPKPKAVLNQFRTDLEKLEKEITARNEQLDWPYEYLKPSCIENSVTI
The assay is described as follows: Oxo-lipid substrate activity, h12-LOX. It counts as biochemical.

For assay [2], the target named is T1, h12-LOX. The assay can be described thus: Steady-state inhibition kinetics, h12-LOX. It counts as biochemical. The note with it: for Ki: 0.4–10 μM AA, 25 mM HEPES pH 8.0, 0.01% Triton X-100, Dixon plot and replot. In short, it runs like this: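 Enzyme added to start the reaction in a stirred cuvette containing 0.4–10 μM arachidonic acid, 25 mM HEPES (pH 8.0) and 0.01% Triton X-100. 12-HpETE formation followed at 234 nm (ε = 25,000 M−1cm−1) across substrate and inhibitor concentrations, with Dixon series at 0.6, 1, 3 and 9 μM AA. Dixon plot and slope-vs-[inhibitor] replot give Kic (dissociation from enzyme) and Kiu (from enzyme–substrate complex).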

In assay [3] the target is T2, h15-LOX-1 (Homo sapiens, UniProt P16050).
T2 sequence (P16050 1-662): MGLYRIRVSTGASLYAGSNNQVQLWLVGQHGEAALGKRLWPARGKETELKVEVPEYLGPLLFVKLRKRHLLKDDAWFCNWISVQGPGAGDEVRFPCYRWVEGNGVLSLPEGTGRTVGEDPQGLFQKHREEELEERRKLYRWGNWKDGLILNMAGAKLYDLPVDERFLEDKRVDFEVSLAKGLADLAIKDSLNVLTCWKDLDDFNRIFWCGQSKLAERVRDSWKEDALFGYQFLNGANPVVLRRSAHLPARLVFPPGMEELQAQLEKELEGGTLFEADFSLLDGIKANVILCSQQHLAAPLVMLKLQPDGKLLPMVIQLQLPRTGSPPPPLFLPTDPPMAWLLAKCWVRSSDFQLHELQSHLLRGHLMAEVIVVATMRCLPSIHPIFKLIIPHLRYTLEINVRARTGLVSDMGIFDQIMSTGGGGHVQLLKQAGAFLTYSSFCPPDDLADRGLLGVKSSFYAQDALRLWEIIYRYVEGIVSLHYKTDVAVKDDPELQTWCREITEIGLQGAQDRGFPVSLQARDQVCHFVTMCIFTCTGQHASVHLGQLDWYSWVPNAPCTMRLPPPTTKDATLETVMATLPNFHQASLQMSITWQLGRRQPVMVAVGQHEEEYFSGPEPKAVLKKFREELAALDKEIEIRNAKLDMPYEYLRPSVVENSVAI
The assay can be described thus: Oxo-lipid substrate activity, h15-LOX-1. Type of assay: biochemical.

Assay [4] addresses T3, h5-LOX (Homo sapiens, UniProt P09917).
T3 sequence (P09917 1-674): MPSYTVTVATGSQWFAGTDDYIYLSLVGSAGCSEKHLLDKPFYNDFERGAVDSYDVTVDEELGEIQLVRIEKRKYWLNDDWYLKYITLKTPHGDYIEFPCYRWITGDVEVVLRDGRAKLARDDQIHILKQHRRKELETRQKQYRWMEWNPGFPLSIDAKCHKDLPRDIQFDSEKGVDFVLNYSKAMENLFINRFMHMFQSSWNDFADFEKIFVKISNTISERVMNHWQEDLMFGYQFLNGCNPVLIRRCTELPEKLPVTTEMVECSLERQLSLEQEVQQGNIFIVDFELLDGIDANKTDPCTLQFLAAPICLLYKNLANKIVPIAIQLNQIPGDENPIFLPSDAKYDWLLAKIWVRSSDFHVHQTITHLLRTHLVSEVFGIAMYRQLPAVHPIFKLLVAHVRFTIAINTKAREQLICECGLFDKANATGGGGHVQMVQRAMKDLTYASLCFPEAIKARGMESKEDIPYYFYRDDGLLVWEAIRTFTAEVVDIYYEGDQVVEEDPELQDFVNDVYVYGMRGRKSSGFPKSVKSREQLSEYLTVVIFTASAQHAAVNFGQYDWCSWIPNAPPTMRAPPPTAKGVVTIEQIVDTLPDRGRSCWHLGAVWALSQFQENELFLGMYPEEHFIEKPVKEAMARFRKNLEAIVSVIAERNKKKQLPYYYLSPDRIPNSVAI
The assay is described as follows: Oxo-lipid substrate activity, h5-LOX. It counts as biochemical. Particulars: IC50 assay conditions, 10 μM oxo-lipid, UV-Vis 234/280 nm, LC-MS.

For assay [5], the target named is LOX isozymes. The assay is described as follows: Lipoxygenase UV-Vis-based IC50 assay, summary over LOX isozymes. It counts as biochemical.
The target in assay [6] is T4, s15-LOX-1 (Glycine max, UniProt P08170).
T4 sequence (P08170 1-839): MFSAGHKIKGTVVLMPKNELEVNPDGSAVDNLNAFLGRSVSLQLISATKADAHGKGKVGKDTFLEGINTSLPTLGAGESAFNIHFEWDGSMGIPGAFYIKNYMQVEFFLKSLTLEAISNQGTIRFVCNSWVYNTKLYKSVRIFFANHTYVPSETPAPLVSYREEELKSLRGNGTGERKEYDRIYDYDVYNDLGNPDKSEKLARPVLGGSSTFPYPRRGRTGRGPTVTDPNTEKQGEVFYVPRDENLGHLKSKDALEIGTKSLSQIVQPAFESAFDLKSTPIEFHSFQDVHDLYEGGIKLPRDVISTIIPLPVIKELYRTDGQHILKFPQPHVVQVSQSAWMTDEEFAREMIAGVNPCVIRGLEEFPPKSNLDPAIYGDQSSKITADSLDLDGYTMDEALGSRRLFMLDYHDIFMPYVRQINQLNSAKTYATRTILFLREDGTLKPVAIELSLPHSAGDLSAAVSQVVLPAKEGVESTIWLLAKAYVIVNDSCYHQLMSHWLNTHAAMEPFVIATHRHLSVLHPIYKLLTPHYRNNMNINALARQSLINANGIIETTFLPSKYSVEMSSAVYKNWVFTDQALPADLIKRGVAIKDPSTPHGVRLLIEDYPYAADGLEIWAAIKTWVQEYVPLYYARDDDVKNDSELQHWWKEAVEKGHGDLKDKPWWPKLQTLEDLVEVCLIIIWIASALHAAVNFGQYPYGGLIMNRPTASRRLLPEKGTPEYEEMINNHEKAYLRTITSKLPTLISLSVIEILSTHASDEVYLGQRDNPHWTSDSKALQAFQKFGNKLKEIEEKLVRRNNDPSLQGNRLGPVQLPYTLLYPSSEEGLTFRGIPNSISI
The assay is described as follows: Lipoxygenase UV-Vis-based IC50 assay, s15-LOX-1. It counts as biochemical, soybean.

In assay [7] the test system is cytosolic calcium levels. The note with it: cited from earlier work.
The target in assay [8] is T2, h15-LOX-1. The assay is described as follows: Incubation activity assay. It counts as biochemical. The note with it: time incubation experiments.
Setting [9] is: IC50 assay conditions, 10 μM oxo-lipid, UV-Vis 234/280 nm, LC-MS.
The mark [10] stands for this setting: incubation conditions, 10 μM, on ice 15 minutes, HPLC and LC-MS.
[11] abbreviates: IC50 assay conditions, 10 μM oxo-lipid, UV-Vis 234/280 nm.

“Also recorded” adds a separate entry of the source. Like-named read-outs stand apart in the source and are kept apart here.

By Ki is commonly meant the dissociation constant of the complex between target and ligand, obtained from inhibition or displacement. Low readings indicate a stronger hold on the target, high ones a looser hold on the target. As a reminder, the IC50 is the point on the concentration scale where inhibition reaches its midpoint. Take `CCCCCC(=O)/C=C/C=C\C/C=C\C/C=C\CCCC(=O)O` [15-oxo-ETE, 15-oxo-5,8,11,13-(Z,Z,Z,E)-eicosatetraenoic acid]: the substrate activity entry in assay [1] (setting [9]) was “not a substrate”; in assay [1] (setting [10]) it was “not a substrate”; in assay [3] (setting [10]), “not a substrate”; in assay [4], “multiple oxidation products were formed”. Also, the Ki in assay [2] (Kic) worked out at 0.087 ± 0.008 µM; in assay [2] (Kiu), 2.1 ± 0.8 µM. The “mode of inhibition (steady state)” value in assay [2] (steady state inhibition kinetics) was “mixed inhibitor; also recorded: mixed inhibition”. The IC50 in assay [5] (read-out: IC50 against the other LOX isozymes, LOX isozymes other than h12-LOX) is over 25 µM.
As to `CCCCCC(=O)/C=C/C=C\CCCCCCCC(=O)O` [13-oxo-ODE, 13-oxo-9,11-(Z,E)-octadecadienoic acid], the IC50 in assay [6] is over 100 µM; in assay [5] (read-out: IC50 for all LOXs, all LOXs studied), over 100 µM.
In the case of `CCCCC/C=C\CC(=O)/C=C/C=C\C/C=C\CCCC(=O)O` [12-oxo-ETE, 12-oxo-5,8,10,14-(Z,Z,E,Z)-eicosatetraenoic acid], the IC50 in assay [6] is over 100 µM. Besides, in assay [3] (setting [11]), the substrate activity entry is reported as “no change of absorbance at 234 nm or 280 nm”. In assay [7], the “concentration with calcium effects (as low as)” value is 10 nM and the “concentration with effects on cytosolic calcium levels” value is 10 µM. Further, the “mode of inhibition (time dependence)” value in assay [8] is “irreversible inhibition”. In assay [4], the substrate activity entry is on record as “no change of absorbance at 234 nm or 280 nm”.
Turning to `CCCCC/C=C\C/C=C\C/C=C\C=C\C(=O)CCCC(=O)O` [5-oxo-ETE, 5-oxo-6,8,11,14-(E,Z,Z,Z)-eicosatetraenoic acid], the substrate activity result in assay [1] (setting [9]), in assay [3] (setting [11]) and in assay [4] was “no change of absorbance at 234 nm or 280 nm” throughout. The compound also registered an IC50 in assay [6] of over 100 µM.
